# Source: ChEMBL document CHEMBL4477178, “Biflorin, Isolated from the Flower Buds of Syzygium aromaticum L., Suppresses LPS-Induced Inflammatory Mediators via STAT1 Inactivation in Macrophages and Protects Mice from Endotoxin Shock” (J Nat Prod, 2016)
# Calls of active or inactive are those of the source. The rule behind the calls is not given here.
# Assays:
# RAW264.7 [1] = experiment: Antiinflammatory activity in mouse RAW264.7 cells assessed as inhibition of LPS-induced TNF-alpha mRNA expression at 60 uM after 2 to 12 hrs by qRT-PCR method; assay type: functional, cell-based
# Procedure, shortened: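 RAW 264.7 stimulated with LPS 10 ng/mL with or without 60 μM for 2, 4, 6 and 12 h. Total RNA (1 μg) reverse-transcribed with MuLV RT and random primer; SYBR green real-time qPCR with gene-specific primers, triplicate Ct normalized to β-actin. Mean ± SD, three independent experiments.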
# RAW264.7 [2] = experiment: Antiinflammatory activity in mouse RAW264.7 cells assessed as inhibition of LPS-induced TNF-alpha production at 60 uM preincubated for 1 hr followed by LPS challenge for 24 hrs by ELISA method; assay type: functional
# Procedure, shortened: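 RAW 264.7 cells in DMEM with 10% FBS, plated at 2 × 10^5 cells/mL and incubated overnight. Pretreated with compound (15, 30 or 60 μM) for 1 h, then LPS 10 ng/mL for 24 h. PGE2 measured by competitive colorimetric ELISA, TNF-α and IL-6 by ELISA, in diluted medium. NS-398 3 μM as positive control for PGE2. Mean ± SD, three independent experiments; IC50 given for PGE2.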
# RAW264.7 [3] = experiment: Antiinflammatory activity in mouse RAW264.7 cells assessed as downregulation of LPS-induced TNF-alpha expression at 60 uM preincubated for 1 hr followed by LPS challenge for 6 to 12 hrs by luciferase reporter gene assay; assay type: functional, cell-based
# Procedure, shortened: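 RAW 264.7 transiently cotransfected with promoter-luciferase construct (pGL3-iNOS, pGL3-COX-2 or pTNF-α-luc) plus phRL-TK internal control; 6 h after transfection pretreated 1 h with 60 μM, then LPS 10 ng/mL for 6 or 12 h. Cells washed in cold PBS, lysed, luciferase read. Mean ± SD, three independent experiments.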
# RAW264.7 [4] = experiment: Reduction in LPS-induced NF-kappa B activity in mouse RAW264.7 cells at 15 to 60 uM preincubated for 1 hr followed by LPS challenge for 12 hrs by luciferase reporter gene assay; assay type: cell-based
# [5] = molecular target: T1, Signal transducer and activator of transcription 1 (Mus musculus) (UniProt P42225); experiment: Inhibition of LPS-induced STAT1 phosphorylation at Y701 in mouse RAW264.7 cells at 15 to 60 uM preincubated for 1 hr followed by LPS challenge for 120 mins by Western blot analysis; assay type: cell-based
# T1 sequence (whole entry): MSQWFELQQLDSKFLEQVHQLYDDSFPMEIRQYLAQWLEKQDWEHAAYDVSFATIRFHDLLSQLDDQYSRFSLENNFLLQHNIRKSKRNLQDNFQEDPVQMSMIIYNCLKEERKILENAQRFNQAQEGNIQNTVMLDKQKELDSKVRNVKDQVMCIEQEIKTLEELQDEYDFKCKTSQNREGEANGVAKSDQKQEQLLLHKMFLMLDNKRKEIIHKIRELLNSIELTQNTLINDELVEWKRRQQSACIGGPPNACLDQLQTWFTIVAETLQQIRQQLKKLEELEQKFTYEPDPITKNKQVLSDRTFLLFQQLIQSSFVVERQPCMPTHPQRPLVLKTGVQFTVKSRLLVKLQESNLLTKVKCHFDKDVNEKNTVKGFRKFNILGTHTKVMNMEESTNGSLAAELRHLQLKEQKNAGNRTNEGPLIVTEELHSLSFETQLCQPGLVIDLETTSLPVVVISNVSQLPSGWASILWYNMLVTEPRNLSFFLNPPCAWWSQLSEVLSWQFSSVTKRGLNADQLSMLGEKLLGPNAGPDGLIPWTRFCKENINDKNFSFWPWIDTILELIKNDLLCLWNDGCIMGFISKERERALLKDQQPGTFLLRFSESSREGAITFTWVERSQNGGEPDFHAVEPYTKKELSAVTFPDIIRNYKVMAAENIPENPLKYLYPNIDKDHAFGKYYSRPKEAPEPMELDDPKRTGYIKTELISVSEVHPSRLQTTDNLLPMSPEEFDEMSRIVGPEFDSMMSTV
# Procedure, shortened: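 RAW 264.7 pretreated 1 h at 15, 30 or 60 μM, then LPS 10 ng/mL: 120 min for p-STAT1 Y701, 15 min for p-STAT1 S727, 120 min for p-STAT3 Y705. Western blot with phospho-specific and total STAT1/STAT3 antibodies, β-actin control; three independent experiments.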
# [6] = molecular target: T1, Signal transducer and activator of transcription 1 (Mus musculus); experiment: Inhibition of LPS-induced STAT1 phosphorylation at Y701 in C57BL/6 mouse peritoneal macrophages at 15 to 60 uM preincubated for 1 hr followed by LPS challenge for 120 mins by Western blot analysis
# Procedure, shortened: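 Thioglycolate-elicited C57BL/6 peritoneal macrophages pretreated 1 h at 15, 30 or 60 μM, then LPS 10 μg/mL: 120 min for p-STAT1 Y701, 30 min for p-STAT1 S727, 60 min for p-STAT3 Y705. Western blot with phospho-specific and total STAT antibodies, β-actin control; three independent experiments.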
# [7] = molecular target: Mitogen-activated protein kinase 1 and 3 (ERK2 and ERK1) (Mus musculus) (UniProt P63085+Q63844); experiment: Inhibition of LPS-induced ERK1/2 phosphorylation in mouse RAW264.7 cells at 15 to 60 uM preincubated for 1 hr followed by LPS challenge for 30 mins by Western blot analysis; assay type: cell-based
# Chain of Mitogen-activated protein kinase 1 and 3 (ERK2 and ERK1) (Mus musculus) (P63085 whole entry, looked up): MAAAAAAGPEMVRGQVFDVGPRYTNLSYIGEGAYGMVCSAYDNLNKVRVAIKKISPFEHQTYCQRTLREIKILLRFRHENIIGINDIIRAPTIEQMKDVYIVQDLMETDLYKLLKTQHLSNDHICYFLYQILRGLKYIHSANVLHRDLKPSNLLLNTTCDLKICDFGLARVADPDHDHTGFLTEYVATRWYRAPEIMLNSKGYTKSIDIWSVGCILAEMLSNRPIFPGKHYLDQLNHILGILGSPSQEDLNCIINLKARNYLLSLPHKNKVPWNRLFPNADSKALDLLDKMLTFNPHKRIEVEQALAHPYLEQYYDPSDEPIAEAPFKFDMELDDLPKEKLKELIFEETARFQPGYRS
# Chain of Mitogen-activated protein kinase 1 and 3 (ERK2 and ERK1) (Mus musculus) (Q63844 whole entry, looked up): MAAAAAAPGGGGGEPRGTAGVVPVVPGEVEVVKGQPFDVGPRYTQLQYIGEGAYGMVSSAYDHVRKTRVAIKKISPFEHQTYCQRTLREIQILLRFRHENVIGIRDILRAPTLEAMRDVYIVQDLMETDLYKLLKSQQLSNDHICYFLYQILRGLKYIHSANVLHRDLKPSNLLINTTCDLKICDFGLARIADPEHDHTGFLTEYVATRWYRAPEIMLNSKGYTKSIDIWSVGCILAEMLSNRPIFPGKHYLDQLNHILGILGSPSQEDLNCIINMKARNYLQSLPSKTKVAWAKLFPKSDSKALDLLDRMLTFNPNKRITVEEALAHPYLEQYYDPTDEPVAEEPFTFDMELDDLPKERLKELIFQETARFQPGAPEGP
# Procedure, shortened: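 RAW 264.7 pretreated 1 h at 15, 30 or 60 μM, then LPS 10 ng/mL for 30 min. Lysates Western-blotted for p-p38, p38, p-JNK, JNK, p-ERK, ERK with β-actin control; ECL, densitometry. Three independent experiments.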
# Mus musculus = experiment: In vivo inhibition of LPS-induced STAT1 phosphorylation at S727 in C57BL/6 mouse liver at 10 mg/kg, ip pretreated for 1 hr followed by LPS challenge for 6 hrs by Western blot analysis; assay type: functional, organism-based
# Procedure, shortened: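 Male C57BL/6 mice given 10 mg/kg i.p. or vehicle 1 h before LPS (Salmonella enterica, 25 mg/kg i.p.); liver collected 6 h after LPS, frozen at −80 °C. Liver mRNA by SYBR qRT-PCR normalized to β-actin; protein by Western blot for p-STAT1 (Y701, S727). Eight mice per group; mean ± SD.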
smiles,measurement,setting,value
Cc1cc(=O)c2c(O)c([C@@H]3O[C@H](CO)[C@@H](O)[C@H](O)[C@H]3O)c(O)cc2o1 [BIFLORIN],inhibition,RAW264.7 [1],Active
same,inhibition at 60 µM,RAW264.7 [2],75%
same,Activity,RAW264.7 [3],Active
same,inhibition,RAW264.7 [4],inactive
same,inhibition,[5],Active
same,inhibition,[6],Active
same,inhibition,[7],inactive
same,inhibition,Mus musculus,Active
